The record followed here is ChEMBL document CHEMBL1799968, “Dimethyl-diphenyl-propanamide derivatives as nonsteroidal dissociated glucocorticoid receptor agonists” (J Med Chem, 2010).

The target of one assay is T1, Androgen receptor (Homo sapiens, UniProt P10275).
T1 sequence (P10275 whole entry): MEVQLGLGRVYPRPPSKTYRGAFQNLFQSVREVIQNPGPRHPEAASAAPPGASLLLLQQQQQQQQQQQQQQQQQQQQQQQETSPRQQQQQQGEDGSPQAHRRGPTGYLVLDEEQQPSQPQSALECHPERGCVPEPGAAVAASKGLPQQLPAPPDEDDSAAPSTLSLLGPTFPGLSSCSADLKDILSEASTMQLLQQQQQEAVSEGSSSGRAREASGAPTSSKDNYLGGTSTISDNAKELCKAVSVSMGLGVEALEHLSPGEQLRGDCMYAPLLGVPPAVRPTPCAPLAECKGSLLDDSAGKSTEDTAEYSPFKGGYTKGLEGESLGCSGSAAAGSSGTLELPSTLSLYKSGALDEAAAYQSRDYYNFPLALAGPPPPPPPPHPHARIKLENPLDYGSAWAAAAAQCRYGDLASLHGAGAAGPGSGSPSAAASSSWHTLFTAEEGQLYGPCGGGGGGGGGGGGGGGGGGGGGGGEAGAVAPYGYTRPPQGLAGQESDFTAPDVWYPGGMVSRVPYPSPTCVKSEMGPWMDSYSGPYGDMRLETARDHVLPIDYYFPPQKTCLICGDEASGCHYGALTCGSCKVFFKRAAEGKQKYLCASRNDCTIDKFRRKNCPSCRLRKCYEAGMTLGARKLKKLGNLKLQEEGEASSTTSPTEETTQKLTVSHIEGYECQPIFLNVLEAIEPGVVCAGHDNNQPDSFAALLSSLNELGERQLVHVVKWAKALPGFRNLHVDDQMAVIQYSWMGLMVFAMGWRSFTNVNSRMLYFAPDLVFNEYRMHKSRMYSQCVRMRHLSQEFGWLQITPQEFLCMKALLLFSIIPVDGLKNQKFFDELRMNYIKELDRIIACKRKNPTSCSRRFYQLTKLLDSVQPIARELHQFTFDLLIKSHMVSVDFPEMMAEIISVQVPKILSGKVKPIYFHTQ
Put plainly: Binding affinity to androgen receptor by fluorescence polarization assay. In outline:
(§1)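 Fluorescence polarization competition of test compound against a fluorescently labelled ligand for binding to full-length receptor or its ligand-binding domain.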
Background: In fluorescence polarisation assays a small probe gives low polarisation when free and higher when bound to something large.

A further assay concerns the target T2, Progesterone receptor (Homo sapiens, UniProt P06401).
T2 sequence (P06401 whole entry): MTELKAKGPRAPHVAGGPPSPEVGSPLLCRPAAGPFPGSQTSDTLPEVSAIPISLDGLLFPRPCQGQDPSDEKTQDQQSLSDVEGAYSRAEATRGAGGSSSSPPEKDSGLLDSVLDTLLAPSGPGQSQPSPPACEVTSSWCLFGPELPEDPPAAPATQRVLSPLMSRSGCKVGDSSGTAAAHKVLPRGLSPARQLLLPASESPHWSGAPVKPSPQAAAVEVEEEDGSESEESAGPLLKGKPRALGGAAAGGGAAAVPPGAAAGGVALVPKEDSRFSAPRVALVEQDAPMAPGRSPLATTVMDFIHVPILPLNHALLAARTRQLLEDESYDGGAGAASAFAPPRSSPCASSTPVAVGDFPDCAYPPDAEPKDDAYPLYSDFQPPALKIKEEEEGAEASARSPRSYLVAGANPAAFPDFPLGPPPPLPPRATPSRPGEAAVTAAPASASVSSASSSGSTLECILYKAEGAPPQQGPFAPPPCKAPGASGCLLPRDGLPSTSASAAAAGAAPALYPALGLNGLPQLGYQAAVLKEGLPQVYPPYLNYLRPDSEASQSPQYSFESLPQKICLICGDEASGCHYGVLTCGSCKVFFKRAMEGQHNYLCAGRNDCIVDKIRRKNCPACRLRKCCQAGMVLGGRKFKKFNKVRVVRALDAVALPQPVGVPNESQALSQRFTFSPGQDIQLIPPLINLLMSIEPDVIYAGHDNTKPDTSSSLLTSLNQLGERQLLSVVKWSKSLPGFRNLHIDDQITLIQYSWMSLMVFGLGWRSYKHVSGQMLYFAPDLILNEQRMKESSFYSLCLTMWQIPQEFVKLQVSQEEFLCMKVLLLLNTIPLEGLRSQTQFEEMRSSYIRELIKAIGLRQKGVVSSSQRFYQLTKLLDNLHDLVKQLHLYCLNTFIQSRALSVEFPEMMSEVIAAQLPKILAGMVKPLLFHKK
The experiment in a line: Binding affinity to progesterone receptor by fluorescence polarization assay. The procedure, abridged:
as §1

Assay [1] is described as follows: Selectivity ratio of Ki of GRapha to Ki of estrogen receptor alpha.
Another assay has as its target T3, Glucocorticoid receptor (Homo sapiens, UniProt P04150).
T3 sequence (P04150 whole entry): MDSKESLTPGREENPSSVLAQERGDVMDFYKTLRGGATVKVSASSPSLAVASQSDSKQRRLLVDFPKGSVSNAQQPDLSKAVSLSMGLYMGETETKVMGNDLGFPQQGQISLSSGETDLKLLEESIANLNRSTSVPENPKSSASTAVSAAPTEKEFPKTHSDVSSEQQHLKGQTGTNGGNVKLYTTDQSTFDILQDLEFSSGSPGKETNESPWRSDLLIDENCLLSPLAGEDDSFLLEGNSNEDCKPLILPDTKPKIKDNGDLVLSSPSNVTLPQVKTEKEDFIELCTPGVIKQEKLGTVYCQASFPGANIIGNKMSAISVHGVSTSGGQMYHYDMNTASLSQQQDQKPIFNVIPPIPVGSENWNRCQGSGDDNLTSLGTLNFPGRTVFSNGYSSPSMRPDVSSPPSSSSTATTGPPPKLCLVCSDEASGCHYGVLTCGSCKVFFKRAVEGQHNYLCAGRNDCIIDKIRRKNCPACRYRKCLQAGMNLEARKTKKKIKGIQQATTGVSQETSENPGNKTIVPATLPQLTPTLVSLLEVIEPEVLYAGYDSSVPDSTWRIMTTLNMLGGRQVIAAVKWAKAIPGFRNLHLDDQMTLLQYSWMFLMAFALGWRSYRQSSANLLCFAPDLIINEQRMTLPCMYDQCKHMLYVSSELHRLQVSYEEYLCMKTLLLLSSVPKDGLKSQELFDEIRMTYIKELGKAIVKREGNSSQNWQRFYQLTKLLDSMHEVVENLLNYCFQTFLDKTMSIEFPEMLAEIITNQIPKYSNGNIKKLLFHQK
The experiment in a line: Displacement of GS-red from GRapha by fluorescence polarization assay.

Assay [2] deals with T4, Glucocorticoid receptor (Homo sapiens) (UniProt P04150).
T4 sequence (whole entry): T3 sequence (P04150 whole entry)
Put plainly: Transactivation activity at glucocorticoid receptor in human 13D3/Huh7 cells assessed as induction of tyrosine aminotransferase activity after 24 hrs relative to Dexamethasone. Format: cell-based. The conditions noted are these: Huh-7. The procedure, abridged:
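Human 13D3/Huh7 hepatoma cells, 20 K/well, were incubated overnight at 37 °C/5% CO2. They were then treated overnight with compounds in assay medium containing 20 μM forskolin. The reaction was stopped with KOH and A340 read. Results are % activation, with EC50 derived.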

Assay [3] addresses T4, Glucocorticoid receptor (Homo sapiens). The experiment in a line: Transrepression activity of glucocorticoid receptor in human A549 cells expressing AP-1 assessed as inhibition of PMA-induced AP-1 activity by luciferase reporter gene assay relative to Dexamethasone. The format is cell-based. In outline: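 Human A549 lung epithelial cells stably transfected with a 5×AP-1 response element luciferase reporter. AP-1 was induced with PMA (15 ng/mL), and inhibition was read as decreased luciferase.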
On the technique in general: A reporter such as luciferase makes a cellular process visible.

A short description of assay [4]: Selectivity ratio of Ki of GRapha to Ki of androgen receptor.

As usually defined, the Ki is a dissociation constant, usually derived from enzyme kinetics or from competition with a known ligand.

As to `CC(C)(C(=O)Nc1nccs1)[C@@H](c1ccccc1)c1ccc(O)c(F)c1`, the inhibitory constant (Ki) stood at 1030 nM on Androgen receptor, 53 nM at Progesterone receptor and 0.7 nM on Glucocorticoid receptor. For the same compound, the Ratio Ki is more than 6800 in assay [1] and more than 870 in assay [4]. The values for the Efficacy in assay [2] and in assay [3] were 48% and 79%, respectively.
For `CC(C)(C(=O)Nc1nncs1)[C@H]1c2ccccc2Oc2cc(O)ccc21`, the inhibition constant Ki on Androgen receptor was determined as 696 nM; at Progesterone receptor, 53 nM; on Glucocorticoid receptor, 0.8 nM. Also, the Ratio Ki in assay [1] was more than 6800; in assay [4] it was more than 870. The values for the Efficacy in assay [2] and in assay [3] were 45% and 82%, respectively.
For `CC(C)(C(=O)Nc1nccs1)[C@H]1c2ccccc2Oc2cc(O)ccc21`, the figures for the inhibitory constant (Ki) on Androgen receptor, on Progesterone receptor and on Glucocorticoid receptor were 2340 nM, 22 nM and 0.3 nM, respectively. Further, the Ratio Ki in assay [1] was more than 6800; in assay [4] it was more than 870. The Efficacy in assay [2] was determined as 39%; in assay [3] it was 81%.
Regarding `CC(C)(C(=O)Nc1nccs1)[C@@H](c1ccccc1)c1ccc(O)c(Br)c1`, the Ki at Androgen receptor stood at 370 nM; at Progesterone receptor, 31 nM; on Glucocorticoid receptor, 0.4 nM. Also, the Ratio Ki is more than 6800 in assay [1] and more than 870 in assay [4]. Moreover, the Efficacy in assay [2] is 29%; in assay [3], 83%.
As for `CC(C)(C(=O)Nc1nccs1)[C@@H](c1ccccc1)c1ccc(O)cc1`, the inhibition constant (Ki) at Androgen receptor was determined as 1060 nM; on Progesterone receptor it was 273 nM; on Glucocorticoid receptor, 1.2 nM. The Ratio Ki in assay [1] was more than 6800; in assay [4], more than 870. Besides, the Efficacy was 21% in assay [2] and 63% in assay [3].
